# Assay outcomes deposited in PubChem by several laboratories.
# Compounds with a hit are over-represented: about 4.3% of the library has one in this group of screens.
# MC4R antag cAMP – blocks human MC4R cAMP signaling; P32245; MC4R-expressing cells, MTII-stimulated cAMP, LANCE TR-FRET; inhibition, % at 6.5 µM; 360,000 compounds, 0.48% hits;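 active = inhibition above its plate's cutoff, the mean of tested wells on that plate plus 3 SD, cut at about 29% in these data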;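 note: 0% = Melanotan II alone and 100% = Melanotan II plus saturating MCL0020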
#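 System: U2OS cells stably expressing human melanocortin 4 receptor (MC4R). Reagent: Melanotan II challenge after compound preincubation. Doses: 6.5 µM. Times: 30-min compound, 1-h challenge, 1-h detection, room temperature. Measured by: TR-FRET with Eu-cAMP and labeled anti-cAMP, 671 nm. Replicates: singlicate.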
# HTR2A ag – mouse HTR2A agonism via beta-arrestin recruitment; P35363; CHO-K1 mHTR2A beta-arrestin complementation, luminescence; percent of 30 µM serotonin response; activation, % at 7.6 µM; 360,000 compounds, 0.66% hits;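 active = activation above a run cutoff, the mean activation of all tested compounds plus 3 SD, cut at about 14% in these data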;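 note: 0% = plate median of compound wells and 100% = 30 µM serotonin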
# TAAR1 agonist – agonists of human TAAR1. Q96RJ0. CHO RD-HGA16 TAAR1, Fluo-8 calcium fluorescence; vehicle wells 0%, saturating PEA agonist 100%. activation, % at 3 µM. 360,000 compounds, 0.99% hits. AID 624467;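 active = activation above the mean activation of all test compounds in the run plus 3 SD, cut at about 38% in these data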
#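 System: CHO-derived RD-HGA16 cells with stable Gα16 and human TAAR1. Times: 17-24 h plating, Fluo-8 75 min 37 °C, 30 min RT. Measured by: calcium-sensitive Fluo-8 signal, excitation 470-495, emission 515-575 nm. Read-out basis: % activation relative to PEA EC100 response. Control set: DMSO and PEA EC100. Repeats: no replicates (n 1).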
# Beta2AR agonist – human beta-2 adrenergic receptor agonism by FAP; AID 504454; 340,000 compounds, 0.43% hits; Am2.2-beta2AR cells, FAP receptor internalization, flow cytometry; response, % (test concentration not listed); P07550;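 active = response above a set limit, near 3 SD of response in nonfluorescent compounds, cut at about 42% in these data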
# Target sequence (P07550 whole entry, looked up): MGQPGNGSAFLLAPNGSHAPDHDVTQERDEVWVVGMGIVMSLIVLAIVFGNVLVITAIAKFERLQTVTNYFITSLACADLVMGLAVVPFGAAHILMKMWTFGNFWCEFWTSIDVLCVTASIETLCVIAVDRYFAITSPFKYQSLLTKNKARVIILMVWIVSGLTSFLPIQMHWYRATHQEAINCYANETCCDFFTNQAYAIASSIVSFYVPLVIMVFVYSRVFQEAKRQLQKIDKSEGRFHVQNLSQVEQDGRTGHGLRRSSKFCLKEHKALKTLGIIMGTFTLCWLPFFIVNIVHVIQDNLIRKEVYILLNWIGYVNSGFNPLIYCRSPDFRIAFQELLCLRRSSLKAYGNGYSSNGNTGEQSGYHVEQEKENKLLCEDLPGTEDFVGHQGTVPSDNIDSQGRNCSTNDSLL
# TAAR1 antagonist – antagonists of human TAAR1 | Q96RJ0 | CHO RD-HGA16 TAAR1, Fluo-8 calcium fluorescence, antagonist | 360,000 compounds, 1.5% hits | AID 624466 | inhibition, % at 3 µM;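 active = inhibition above a per-plate cutoff, the mean inhibition of test compounds on that plate plus 3 SD, cut at about 49% in these data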;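 note: 0% = DMSO plus EC80 beta-PEA response and 100% = DMSO alone without agonist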
#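 Test system – hTAAR1-expressing CHO RD-HGA16 cells, Gα16-coupled · Reagent – β-PEA at EC80 concentration, post-compound challenge · Compound dosing – 3 µM, single point · Timing – 140 s kinetic read after compound, 140 s after agonist · Detection – Fluo-8 intracellular calcium dye fluorescence, real-time kinetic reads · Control set – DMSO and EC80 PEA controls · Repeats – n of 1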
# MC4R barr agon – agonists of human melanocortin 4 receptor (MC4R) beta-arrestin. U2OS MC4R beta-arrestin complementation, luminescence; percent of melanotan II response, DMSO zero. activation, % at 8.9 µM. 360,000 compounds, 0.98% hits. AID 540308;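 active = activation above a per-plate cutoff, the mean activation of sample wells on that plate plus 3 SD, cut at about 8% in these data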
# B2AR ag CP1 – human beta-2 adrenergic receptor agonism, cherry pick. shares compounds with Beta2AR agonist. Am2.2-beta2AR cells, FAP surface receptor, flow cytometry; active compounds read low. percent response (surface receptor), % at 10 µM. 1,100 compounds, 25% hits. AID 540358;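 active = surface receptor percent response at or below 58%, roughly 3 SD from nonfluorescent compounds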
# FAP fluor counter – counter-screen for beta-2AR agonists: fluorescence in Am2.2 cells; FAP fluorogen flow cytometry, fluorescence counterscreen; active compounds read low; calls only at 10 µM; 1,100 tested, under 10 active; shares compounds with Beta2AR agonist;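 active = percent response below a set limit in fluorescence channel 1 and below 50% in channel 8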
# Active calls of the source: *; i = inactive; / = no result shown.
SMILES,MC4R antag cAMP,HTR2A ag,TAAR1 agonist,Beta2AR agonist,TAAR1 antagonist,MC4R barr agon,B2AR ag CP1,FAP fluor counter
O=C1C/C(=C/NCc2ccccc2)C(=O)N1,-2,-1,7,-4,-8,-2,/,/
CNc1nc(-c2c(C)[nH]c3ccc(OC)cc23)cs1,-2,-2,6,60*,-16,0,94,i
COc1ccccc1CC(NC(C)=O)C(=O)N1CCN(C(=O)c2cccs2)CC1 (configuration not stated),8,4,6,-3,8,0,/,/
NC(=O)c1ccc(NC(=O)COC(=O)CCN=C2NS(=O)(=O)c3ccccc32)cc1,16,1,1,3,-10,-1,/,/
c1ccc(Nc2nc(N3CCOCC3)nc(N3CCOCC3)n2)cc1,9,3,7,8,0,0,/,/
CCOc1cccc2sc(=NC(=O)c3ccco3)n(CC(=O)OC)c12,-3,3,5,5,36,0,/,/
Cc1c(C(=O)N2CCc3ccccc3C2)oc2ccc(S(=O)(=O)N3CCCCCC3)cc12,24,-4,42*,48*,-1,0,63,i
CNCC[C@H](Oc1cccc2ccccc12)c1cccs1,3,-5,15,50*,11,1,102,i
O=C(Nc1ccc2oc(-c3ccncc3)nc2c1)c1ccc2c(c1)OCO2,0,0,4,15,-9,-1,101,i
CC1=NN(C(N)=S)C(=O)C1N=Nc1ccccc1 (configuration not stated),-3,4,-2,-1,7,-2,108,i
COc1cccc2sc3cc(C#CC4(O)CCCCC4)ccc3c(=O)c12,12,10,21,50*,39,3,98,i
N#Cc1csc(CCNC(=O)c2ccccc2)n1,3,-2,2,/,-10,-1,/,/
CC(C)c1cc(CNC(=O)CC2C(=O)NCCN2CC2CCCCC2)on1 (configuration not stated),-2,-4,4,1,-6,-3,/,/
CC1CCCN(c2cccc3c2S(=O)(=O)N([C@H](C)c2ccccc2)C[C@@H](COCc2ccccc2)O3)C1 (some centres not stated),/,/,-1,/,-16,/,/,/
COc1ccc(CCNC(=S)NC(=O)c2cccc([N+](=O)[O-])c2)cc1OC,-4,3,1,0,-36,-4,/,/
CCOC(=O)C1=C(C(=O)OCC)C2N(Cc3ccc(C#N)cc3)c3ccccc3[C@@]23C[C@@H](C(=O)OC)N(S(=O)(=O)c2cccs2)C3=N1 (some centres not stated),/,/,1,/,-13,/,/,/
CC(NCC(O)COc1ccc2ccccc2c1)c1ccccc1 (configuration not stated),-7,-11,31,17,32,4,/,/
CCOC(=O)c1[nH]ncc1CN1CCCC(C(=O)c2ccc(OC)c(OC)c2)C1 (configuration not stated),20,-1,-1,47*,9,-1,82,i
Cc1ccc(S(=O)(=O)N(Cc2cccnc2)Cc2cc3ccccc3[nH]c2=O)cc1,22,-1,19,-11,39,0,154,i
O=C(CN1CCOCC1)N1CCN(c2nnc(-c3ccccc3)c3ccccc23)CC1,2,-3,8,69*,4,1,59,i
COC(=O)C1=C(C)N(Cc2ccccc2C(F)(F)F)C(=NCc2ccc(OC)cc2)NC1c1ccc(C(F)(F)F)cc1 (configuration not stated),/,/,9,/,2,/,/,/
Cc1nc(-c2ccc(C(=O)Nc3cccc(F)c3)cc2)cs1,-1,-4,6,6,7,3,/,/
NC(=O)c1cc2c3ccccc3ccn2c1-c1ccccc1,-24,5,1,43*,-18,-4,101,i
COc1cc(C(=O)Nc2nc3ccccc3s2)ccc1OCc1c(C)noc1C,10,5,14,53*,37,2,108,i
COc1cc(OC)c(C#N)c(S(=O)(=O)Cc2ccccc2)c1,10,3,6,-1,10,0,/,/
SMILES,MC4R antag cAMP,HTR2A ag,TAAR1 agonist,Beta2AR agonist,TAAR1 antagonist,MC4R barr agon,B2AR ag CP1,FAP fluor counter
O=C(NC1CC1)c1cccc(NC(=O)C2CCCCC2)c1,0,2,1,-2,-12,-1,/,/
CCOC(=O)C1CCN(C(=O)C2(NC(=O)Nc3ccccc3C)CCCCC2)CC1,13,-6,-3,0,1,1,/,/
O=C(COc1ccc(S(=O)(=O)N2CCOCC2)cc1)Nc1ccccc1Cl,6,2,-1,1,-2,0,117,i
CC(=O)c1c(C)[nH]c(C(=O)OCC(=O)NNC(=O)c2ccc([N+](=O)[O-])cc2)c1C,8,-1,5,-5,7,-2,/,/
CCN(CC)S(=O)(=O)c1cc(C(=O)Nc2cc(Cl)ccc2N2CCN(C)CC2)ccc1Cl,0,1,4,74*,11,0,20*,i
Cc1noc(C)c1S(=O)(=O)N1CCCC(C(=O)N2CCC(C)CC2)C1 (configuration not stated),-2,-6,-1,49*,2,2,120,i
CCOC(=O)c1cc(NC(=O)N(C)C2CCCCC2)c(C)nc1C,3,5,-1,48*,-2,-1,106,i
COc1ccc(S(=O)(=O)NCc2cccnc2)c2ccccc12,9,2,-1,-1,-12,1,/,/
O=C(NCCc1ccc(Cl)cc1)c1cc(-c2ccncc2)nc2ccccc12,3,-1,4,9,29,3,/,/
COc1ccc2[nH]c3c(NCCC4=CCCCC4)ncnc3c2c1,5,-5,11,45*,37,0,62,i
Cc1cc(Nc2ccccc2)nn1C(=O)c1ccc(Br)cc1,7,0,7,50*,-3,-2,121,i
N#CC(C(=S)Nc1ccccc1)c1nc2ccccc2[nH]1 (configuration not stated),-6,-5,2,-7,8,-3,131,i
COCCNC(=S)N/N=C(\C)c1ccc(Cl)s1,-9,-9,5,5,-32,0,108,i
Cc1csc(NC(=O)c2cccc(S(=O)(=O)N3CCCCC3)c2)n1,-2,-6,13,5,11,0,/,/
